Assay results taken from ChEMBL document CHEMBL1140094, “Novel microtubule-interacting phenoxy pyridine and phenyl sulfanyl pyridine analogues for cancer therapy” (J Med Chem, 2008).
Activity calls are given as the source filed them. The calls are words filed in the database; no cut-off is given here.

Tests used:
[1] = test system: PANC-1; assay: Growth inhibition of human Panc1 cells at 1 uM after 96 hrs by MTT assay relative to control; format: functional; settings: PANC-1, 96 h, values are per cent of control
Summary of the method: (§1)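 MTT initial screen of Panc1 and HS766T human pancreatic cancer cells at 1 and 10 μM; growth expressed as percent of untreated control with SD.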

[2] = test system: PANC-1; assay: Growth inhibition of human Panc1 cells at 10 uM after 96 hrs by MTT assay relative to control; format: functional; settings: PANC-1, 96 h, values are per cent of control; summary of the method: as §1
[3] = Growth inhibition of human HS766T cells at 1 uM after 96 hrs by MTT assay relative to control; format: functional; settings: Hs 766, 96 h, values are per cent of control; summary of the method: as §1
[4] = Growth inhibition of human HS766T cells at 10 uM after 96 hrs by MTT assay relative to control; format: functional; settings: Hs 766, 96 h, values are per cent of control; summary of the method: as §1
[5] = test system: PANC-1; assay: Growth inhibition of human Panc1 cells after 96 hrs by MTT assay relative to control; format: functional, cell-based; settings: PANC-1, 96 h
[6] = Growth inhibition of human HS766T cells after 96 hrs by MTT assay relative to control; format: functional, cell-based; settings: Hs 766, 96 h
[7] = test system: MCF7; assay: Cell cycle arrest in human MCF7 cells assessed as accumulation at G2/M phase at 5 uM after 15 hrs by propidium iodide staining; format: functional
Summary of the method: (§2)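 MCF7 breast cancer cells treated 15 h at 5 μM; colcemid 0.1 μg/mL (about 0.25 μM) as positive control. Cells harvested and fixed, DNA labeled with propidium iodide, mitotic cells labeled with monoclonal MPM2 (phospho-epitopes at mitosis onset); flow cytometry. PI scans gated M1 G1, M3 S, M2 G2/M; mitotic fold increase versus untreated.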

[8] = test system: MCF7; assay: Cell cycle arrest in human MCF7 cells assessed as accumulation at G2/M phase at 5 uM after 15 hrs by MPM2 antibody labeling; format: functional; summary of the method: as §2
[9] = Inhibition of tubulin polymerization assessed as effect on maximum propogation rate
[10] = test system: MCF7; assay: Induction of microtubule disassembly in human MCF7 cells assessed as prometaphase cell cycle arrest at 5 uM after 15 hrs by immunofluorescence staining; format: functional, cell-based
Summary of the method: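 MCF7 cells exposed 15 h to 5 μM compound, colcemid 0.25 μM as positive control, untreated controls. Anti-α-tubulin primary with Alexa-568 secondary, DNA counterstained with DAPI; immunofluorescence microscopy scoring microtubule loss, mitotic stage (prometaphase arrest) and micronuclei in interphase cells.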

[11] = Inhibition of tubulin polymerization
[12] = Inhibition of tubulin polymerization at 4 to 5 uM relative to control
Summary of the method: (§3)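 Turbidity-monitored tubulin assembly; extent of assembly at 20 min compared with no-compound control.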

[13] = Inhibition of tubulin polymerization relative to control; settings: values are per cent of control; summary of the method: as §3
[14] = test system: SK-OV-3; assay: Cytotoxicity against paclitaxel-resistant human SKOV3 cells after 7 days by MTT assay; format: functional, cell-based

| SMILES | viability, % of control at 1 µM [1] [%] | viability, % of control at 10 µM [2] [%] | viability, % of control at 1 µM [3] [%] | viability, % of control at 10 µM [4] [%] | other results |
| --- | --- | --- | --- | --- | --- |
| C=CCNC(=O)c1cccc(Oc2ccc(NC(=O)NC(=O)c3ccccc3[N+](=O)[O-])cc2)c1 | 76 | 55 | 55 | 30 |  |
| C=CCNC(=O)c1cccc(Sc2ccc(NC(=O)NC(=O)c3ccccc3Cl)cc2)c1 | 69 | 46 | 109 | 36 |  |
| C=CCNC(=O)c1cccc(Sc2ccc(NC(=O)NC(=O)c3cc(OC)cc(OC)c3)cc2)c1 | 62 | 41 | 105 | 87 |  |
| CCCCCCCCCCNC(=O)c1cccc(S(=O)(=O)c2ccc(NC(=O)NC(=O)c3cc(OC)cc(OC)c3)cc2)c1 | 48 | 43 | 71 | 56 |  |
| C=CCNC(=O)c1cccc(Oc2ccc(NC(=O)NC(=O)c3ccccc3Cl)cc2)c1 | 47 | 38 | 36 | 23 | IC50 [5]: 800 nM; IC50 [6]: 150 nM; Activity [7]: 67.49%; Activity [8]: 38.29%; IC50 [9]: 4000 nM; Activity [10]: Active |
| CNC(=O)c1cccc(Sc2ccc(NC(=O)NC(=O)c3ccccc3)cc2)c1 | 65 | 41 | 77 | 26 |  |
| C=CCNC(=O)c1cccc(Oc2ccc(NC(=S)NC(=O)c3ccccc3)cc2)c1 | 97 | 68 | 88 | 73 |  |
| O=C(NC(=O)c1ccccc1Cl)Nc1ccc(Sc2cccc(C(=O)NCc3ccccc3)c2)cc1 | 86 | 66 | 95 | 74 |  |
| CCCCCCCCCCNC(=O)c1cccc(Sc2ccc(NC(=O)NC(=O)c3ccc(OC)c(OC)c3Cl)cc2)c1 | 63 | 51 | 79 | 62 |  |
| CNC(=O)c1cccc(Sc2ccc(NC(=O)NC(=O)c3cc(OC)cc(OC)c3Cl)cc2)c1 | 77 | 52 | 54 | 31 |  |
| C=CCNC(=O)c1cccc(Oc2ccc(NC(=O)NC(=O)c3cc(OC)cc(OC)c3)cc2)c1 | 58 | 68 | 107 | 64 |  |
| COc1cc2c(c(OC)c1OC)-c1ccc(OC)c(=O)cc1[C@@H](NC(C)=O)CC2 [COLCHICINE] |  |  |  |  | IC50 [11]: 2200 nM |
| C=CCNC(=O)c1cccc(Oc2ccc(NC(=O)NC(=O)c3ccc(OC)c(OC)c3Cl)cc2)c1 | 61 | 53 | 67 | 50 |  |
| CNC(=O)c1cccc(Sc2ccc(NC(=O)NC(=O)c3ccccc3[N+](=O)[O-])cc2)c1 | 60 | 38 | 63 | 23 |  |
| C=CCNC(=O)c1cccc(Sc2ccc(NC(=O)NC(=O)c3ccccc3[N+](=O)[O-])cc2)c1 | 70 | 44 | 50 | 27 |  |
| CNC(=O)c1cccc(Sc2ccc(NC(=O)NC(=O)c3ccc(OC)c(OC)c3Cl)cc2)c1 | 35 | 33 | 30 | 21 | IC50 [5]: 700 nM; IC50 [6]: 500 nM; Activity [7]: 75.71%; Activity [8]: 47.23%; inhibition [12]: 50%; residual activity [13]: 40%; IC50 [9]: 1700 nM; Activity [10]: Active; Activity [14]: Active |
| C=CCNC(=O)c1cccc(Sc2ccc(NC(=O)NC(=O)c3ccc(OC)c(OC)c3Cl)cc2)c1 | 88 | 44 | 101 | 23 |  |
| COc1ccc(C(=O)NC(=O)Nc2ccc(Sc3cccc(C(=O)NCc4ccccc4)c3)cc2)c(Cl)c1OC | 89 | 51 | 97 | 75 |  |
| CCCCCCCCCCNC(=O)c1cccc(Sc2ccc(NC(=O)NC(=O)c3cc(OC)cc(OC)c3)cc2)c1 | 74 | 58 | 77 | 66 |  |
| C=CCNC(=O)c1cccc(Oc2ccc(NC(=O)NC(=O)c3ccccc3)cc2)c1 | 66 | 51 | 76 | 70 |  |
| O=C(NC(=O)c1ccccc1)Nc1ccc(Sc2cccc(C(=O)NCc3ccccc3)c2)cc1 | 67 | 53 | 79 | 73 |  |
